Source: PubChem (several laboratories)
STAT1 act – increases IFN-gamma driven STAT1 reporter signal | NIH 3T3 STAT1-luciferase reporter, luminescence; 100% = IFN-gamma alone, no compound | activation (% of control), % at 5.5 µM | 200,000 tested, 2.6% active;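 active means activation above the screen-wide mean activation plus 3 SD, cut at about 130% in these data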;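 further: raw ratio to IFN-gamma control signal so 100% means no change and 0% no light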
APP 5'UTR act – APP 5'UTR luciferase reporter activation; SH-SY5Y APP 5'UTR luciferase reporter, luminescence; zero percent = DMSO vehicle wells; AID 1276; 190,000 tested, 1% active; activation, % at 2 µM;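 active means activation above a set limit, based on mean plus 3 SD of controls, cut at about 140% in these data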
FLuc inhib CS – counter-screen for luciferase assay inhibitors: firefly luciferase inhibition; P08659; 200,000 tested, 1.5% active; AID 1006; inhibition, % at 10 µM; ATPLite firefly luciferase biochemical luminescence, 10 min;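 active means inhibition above about 50% when tested at 10 µM, limit read from the data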
Target sequence (P08659 whole entry, looked up): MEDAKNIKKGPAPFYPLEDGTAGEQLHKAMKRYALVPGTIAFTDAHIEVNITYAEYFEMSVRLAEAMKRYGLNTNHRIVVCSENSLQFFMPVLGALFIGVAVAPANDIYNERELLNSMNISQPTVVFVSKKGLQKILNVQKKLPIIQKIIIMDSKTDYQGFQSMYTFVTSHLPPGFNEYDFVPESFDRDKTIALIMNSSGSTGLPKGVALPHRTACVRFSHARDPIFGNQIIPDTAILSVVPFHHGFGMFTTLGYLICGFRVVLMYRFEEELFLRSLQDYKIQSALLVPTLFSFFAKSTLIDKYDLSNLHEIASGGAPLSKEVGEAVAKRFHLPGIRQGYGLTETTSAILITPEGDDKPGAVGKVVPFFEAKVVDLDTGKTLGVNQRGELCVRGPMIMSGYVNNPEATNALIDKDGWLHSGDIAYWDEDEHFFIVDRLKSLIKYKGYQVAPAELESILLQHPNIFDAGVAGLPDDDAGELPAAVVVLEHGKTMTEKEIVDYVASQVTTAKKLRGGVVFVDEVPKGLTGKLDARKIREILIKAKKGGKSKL
NF-kB expr up – compounds increasing NF-kB expression in human neuronal cells; AID 1239; NF-kB reporter expression; stronger effect = higher value; fold change at 12.5 µM; 190,000 tested, 1.6% active; in the data active means fold change above about 3.3
FLuc act counter – firefly luciferase counter-screen for stimulation assays; activation factor at 10 µM; P08659; ATPlite luciferase biochemical, luminescence, 10 min; 0 = ATP-free wells, 1 = DMSO control; 200,000 tested, under 10 active;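 active means luciferase activation factor, scaled between plate controls, of at least 2 with compound at 10 µM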
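System: cell-free luciferase reagent; medium: PBS as buffer for the ATP substrate; doses: test compounds dosed from 2 mM stocks in 100% DMSO; incubation: 10 min, room temperature; measured by: luminescence from luciferase reaction; read-out: luciferase activation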
Starred values were filed as active, the others as inactive; . = no result given. A selection: hits, their analogues and other compounds. The true share with any hit is near 4.1%.

SMILES	STAT1 act	APP 5'UTR act	FLuc inhib CS	NF-kB expr up	FLuc act counter
O=c1[nH][nH]cc1C=Nc1cc(Cl)ccc1O	82.9	-20.6	1.3	4.15*	1
CCOc1cc(CN2CCC(CO)(Cc3cccc(C(F)(F)F)c3)CC2)ccc1OC	100.6	15.2	-8.7	0.71	1.1
CC(=O)NCc1ccc(C(=O)CCl)cc1	93.0	-1.0	-5.2	1.17	1.1
Cc1ccc(/C=N/NC(=O)c2csc3c2CCCC3)cc1	119.0	-89.7	5.1	3.77*	0.9
CCC1=NN(C(=O)c2cccnc2)C(O)(C(F)(F)F)C1 (stereo not drawn)	104.1	2.4	-3.0	1.2	1
c1ccc(-n2cnc3cc(NCc4ccncc4)ccc32)cc1	121.5	-2.6	10.9	1.31	0.9
COc1ccccc1C1CC(c2ccccc2)Nc2ncnn21 (stereo not drawn)	99.5	-3.3	0.1	1.22	1
Cc1[nH]c2ccccc2c1C1(O)C(=O)N(Cc2ccc3c(c2)OCO3)c2ccccc21 (stereo not drawn)	86.9	14.8	-2.6	3.31*	1
Cc1cc(OCCCC(=O)NC2=NCCS2)ccc1Cl	92.9	-2.4	-5.0	0.98	1.1
Oc1c(C(c2ccccn2)N2CCCCC2)cc(Cl)c2cccnc12 (stereo not drawn)	107.1	14.5	-13.7	4.86*	1.1
Nc1nncn1C(=O)c1cccs1	102.0	12.9	-5.4	0.98	1.1
Cc1cccc(N/N=C2/COC(C)(C)CC2=O)c1	135.6*	70.9	29.2	1.23	0.7
Cc1cccc(Cn2c(C)nc3c(N)c(C)c(C)cc32)c1	97.5	16.8	-3.3	1.17	1
CC1=NC(=O)C(N=Nc2ccccc2C(=O)O)N1c1ccccc1 (stereo not drawn)	38.5	9.7	10.3	0.86	0.9
CCOc1ccc(C(=O)Nc2cccc(C)n2)cc1	112.3	143.7*	79.0*	4.57*	0.2
O=C(Nc1ccc2oc(-c3ccncc3)nc2c1)c1ccccc1	107.2	0.9	0.7	1.03	1
Cc1cccc(NC(=O)c2csnn2)n1	101.5	-17.9	-3.1	13.2*	1
COc1cccc2sc(N(C)c3ccccc3)nc12	150.2*	218.0*	85.4*	5.75*	0.1
CCOc1ccc(-c2nc(-c3cccs3)c(CC(=O)O)s2)cc1OC	112.5	-7.5	68.5*	1.71	0.3
Cc1ccc(O)c(NC(=O)CCCC(=O)O)c1	99.6	6.4	-8.5	1.13	1.1
Nc1ccc(N=Nc2ccc(N)cc2)cc1	119.7	26.2	64.0*	3.45*	0.4
COc1ccc(Nc2nnc(SCC(=O)/C=C3/N(C)c4ccccc4C3(C)C)s2)cc1	91.5	-1.8	-0.4	1.45	1
OCc1cn(-c2ccccc2)nc1-c1ccc2c(c1)OCCO2	143.6*	61.6	1.5	2.36	1
CCCCC(=O)Nc1cccc(NC(=O)c2ccccc2Br)c1	96.5	-3.0	-1.9	1.09	1
Cc1c(NC(=O)c2cnn3c2NC(c2ccco2)CC3C(F)(F)F)c(=O)n(-c2ccccc2)n1C (stereo not drawn)	104.4	9.3	-8.5	1.13	1.1
SMILES	STAT1 act	APP 5'UTR act	FLuc inhib CS	NF-kB expr up	FLuc act counter
c1ccc(COc2ccc(OCCCN3CCCC3)cc2)cc1	103.6	98.8	58.5*	1.96	0.4
Brc1ccc(-c2noc(C3CCCCC3)n2)cc1	127.8	84.6	6.8	2.05	0.9
COc1ccc(-c2noc(-c3ccccc3C(=O)Nc3cccc(OC)c3)n2)cc1	98.0	-0.6	-2.4	0.52	1
CN(C)c1ccc(/C=N/NC(=O)CCCO)cc1	113.3	1.1	6.9	2.28	0.9
COc1cc(/C=C(\C#N)c2nc3ccccc3[nH]2)cc(OC)c1O	123.5	21.2	9.6	0.74	0.9
O=C(NC1CC1)c1ccc(-c2nc3ccccc3s2)s1	31.4	82.6	95.9*	1.08	0
O=C(CCl)Nc1ccc(N=Nc2ccccc2)cc1	123.8	31.2	28.8	3.1	0.7
Nc1nc2ccccc2n1C(=O)c1ccco1	139.1*	131.0	42.7	3.11	0.6
CCOc1ccc(NC(=O)c2cccnc2Cl)c([N+](=O)[O-])c1	113.1	-3.0	-6.7	1.09	1.1
Nc1nc(-c2ccccc2)cn1N	111.8	25.0	-3.9	1.29	1
O=C(Cc1ccccc1)NCc1ccccn1	109.2	12.2	-6.3	1.07	1.1
Nc1ccccc1-c1nc2ccccc2s1	143.7*	119.0	14.6	2.41	0.9
CC(C)(C)c1ccc(C(=O)CC(=O)c2cc(Cl)ccc2O)cc1	115.7	43.6	-7.0	1.46	1.1
Cc1ccc(-c2cc(-c3cccc(F)c3)n[nH]2)c(O)c1	104.2	215.4*	10.3	9.62*	0.9
CC(=O)NCc1ccc(C(=O)CCl)s1	99.0	6.7	-4.0	4.03*	1
Cc1ccc2oc(=O)c3cc(C(=O)Nc4cc(-c5cccc(F)c5)no4)sc3c2c1	88.6	34.9	-5.1	1.05	1.1
CCc1cc[n+](-c2nc3ccccc3nc2C(=C=[N-])C#N)cc1	100.3	6.8	-6.3	4.99*	1.1
CCCC(=O)N=C1SC2CS(=O)(=O)CC2N1c1ccc(-c2nc3ccc(C)cc3s2)cc1 (stereo not drawn)	131.3*	125.0	21.4	1.45	0.8
COc1ccc(N2CCN(C(=O)Cc3ccc(S(=O)(=O)N4CCOCC4)s3)CC2)cc1	97.2	10.1	-4.4	1.09	1
COc1cccc(-c2nc(=S)c3c(o2)CCCC3)c1	144.0*	170.5*	46.8	2.59	0.5
Cc1nc(NCc2ccco2)c2c3c(sc2n1)CCC3	149.8*	0.3	-9.1	0.88	1.1
COc1ccc(OC)c(N(CC(N)=O)S(=O)(=O)c2ccc(OC)c(OC)c2)c1	100.0	-6.9	-0.2	0.83	1
CCc1ccc(-c2cc(C(=O)NCc3ccccn3)c3ccccc3n2)cc1	108.1	39.3	60.6*	0.85	0.4
CC(C)(C)c1csc(NC(=O)c2ccc(Cl)s2)n1	137.4*	87.3	0.1	3.58*	1
CN(C)c1nc(N)nc(-c2nc3ccccc3s2)n1	134.9*	25.3	32.5	2.85	0.7
SMILES	STAT1 act	APP 5'UTR act	FLuc inhib CS	NF-kB expr up	FLuc act counter
CCOc1cccc2cc(-c3csc(NC(=O)CCC(=O)NCCN4CCCCC4C)n3)c(=O)oc12 (stereo not drawn)	144.8*	177.9*	29.4	6.82*	0.7
CCC(Oc1ccccc1)C(=O)N1CC(C)CC(C)C1 (stereo not drawn)	101.2	.	-7.8	1.12	1.1
CCOc1ccc(-c2nnc(-c3ccco3)o2)cc1OCC	124.8	15.0	-0.9	1.77	1
c1csc(-c2nnc(-c3ccc(N4CCOCC4)cc3)o2)c1	114.2	122.3	70.6*	3.38*	0.3
Cc1cccc(N=Nc2c(C)nn(-c3ccccc3)c2N)c1C	91.0	42.2	-3.7	1.24	1
COc1ccccc1-c1nnc2n1N=C(c1ccc(O)c(O)c1)CS2	97.5	-94.6	0.2	3.4*	1
